Source: ChEMBL document CHEMBL2384924, “Antagonists for the orphan G-protein-coupled receptor GPR55 based on a coumarin scaffold” (J Med Chem, 2013)
The source made the active and inactive calls. The rule behind the calls is not given here.

These molecules were tested against T1, G-protein coupled receptor 55 (Homo sapiens, UniProt Q9Y2T6) (assay: Agonist activity at human GPR55 transfected in CHO cells at 10 uM after 90 mins by beta-arrestin translocation assay).
Assay type: cell-based
Procedure, shortened: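 CHO cells stably expressing human GPR55 (β-galactosidase fragment complementation) were seeded at 20,000 cells/well in Opti-MEM with 2% FCS for 24 h at 37°C. Compound was diluted in PBS with 10% DMSO and 0.1% BSA, screened at 10 µM and incubated 90 min at 37°C. Galacton-Star/Emerald-II/lysis buffer (1:5:19) was added for 60 min at RT, then luminescence was read. Response is relative to 1 µM LPI (100%).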

T1 sequence (Q9Y2T6 whole entry): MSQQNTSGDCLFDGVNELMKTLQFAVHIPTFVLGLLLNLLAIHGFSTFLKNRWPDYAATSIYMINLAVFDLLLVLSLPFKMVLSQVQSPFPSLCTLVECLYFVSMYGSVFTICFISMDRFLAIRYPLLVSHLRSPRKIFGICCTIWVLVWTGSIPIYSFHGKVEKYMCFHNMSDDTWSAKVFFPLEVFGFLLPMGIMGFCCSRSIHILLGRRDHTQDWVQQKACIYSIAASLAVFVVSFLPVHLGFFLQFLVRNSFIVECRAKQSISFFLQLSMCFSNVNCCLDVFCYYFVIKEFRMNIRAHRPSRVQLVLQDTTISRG

Row | SMILES | Activity
1 | CCCCCc1cc(O)c2cc(Cc3ccccc3O)c(=O)oc2c1 | inactive
2 | O=c1oc2ccc3ccccc3c2cc1Cc1ccccc1 | inactive
3 | Cc1cc2c(ccc3ccccc32)oc1=O | inactive
4 | COc1cccc2cc(Cc3ccccc3)c(=O)oc12 | inactive
5 | Cc1cc2cc(I)ccc2oc1=O | inactive
6 | CCCCCc1cc(OC)c2cc(Cc3ccccc3)c(=O)oc2c1 | inactive
7 | COc1cccc(Cc2cc3c(OC)cc(CO)cc3oc2=O)c1 | inactive
8 | CCCCCc1cc(OC)c2cc(Cc3cccc(C)c3)c(=O)oc2c1 | inactive
9 | COc1ccc2cc(Cc3ccccc3)c(=O)oc2c1 | inactive
10 | COc1ccc(Br)c2oc(=O)c(Cc3ccccc3)cc12 | inactive
11 | COc1cccc(Cc2cc3c(OC)cc(CBr)cc3oc2=O)c1 | inactive
12 | COc1ccc2oc(=O)c(Cc3ccccc3)cc2c1 | inactive
13 | Cc1cc(O)c2cc(Cc3ccccc3C)c(=O)oc2c1 | inactive
14 | Cc1cc2cc(Cl)cc(Br)c2oc1=O | inactive
15 | CCCCCc1cc(O)c2cc(Cc3ccccc3)c(=O)oc2c1 | inactive
16 | COc1ccc2cc(C)c(=O)oc2c1 | inactive
17 | CCCCCc1cc(OC)c2cc(Cc3cc(C)c(OC)c(C)c3)c(=O)oc2c1 | inactive
18 | COc1cccc2cc(C)c(=O)oc12 | inactive
19 | COc1cccc2oc(=O)c(Cc3ccccc3)cc12 | inactive
20 | O=c1oc2cccc(O)c2cc1Cc1ccccc1 | inactive
21 | CCCCCc1cc(O)c2cc(Cc3cccc(C)c3)c(=O)oc2c1 | inactive
22 | O=c1oc2ccc(I)cc2cc1Cc1ccccc1 | inactive
23 | CCCCCc1cc(OC)c2cc(Cc3cccc(Cl)c3)c(=O)oc2c1 | inactive
24 | CCCCCc1cc(OC)c2cc(Cc3ccc(F)cc3)c(=O)oc2c1 | inactive
25 | O=c1oc2ccccc2cc1Cc1ccccc1 | inactive
26 | COc1cc(Br)cc2cc(C)c(=O)oc12 | inactive
27 | COc1cccc(Cc2cc3c(OC)cccc3oc2=O)c1 | inactive
28 | COc1ccc2oc(=O)c(C)cc2c1 | inactive
29 | Cc1ccc(Cc2cc3c(O)cc(C)cc3oc2=O)cc1 | inactive
30 | CCCCCc1cc(O)c2cc(Cc3cccc(Cl)c3)c(=O)oc2c1 | inactive

The molecules below were run against T1, G-protein coupled receptor 55 (assay: Antagonist activity at human GPR55 transfected in CHO cells assessed as inhibition of LPI-induced beta-arrestin recruitment at 10 uM incubated 60 mins prior to LPI addition by beta-arrestin translocation assay).
Assay type: cell-based
Design: scale not given: the % may be the effect or the level left
Procedure, shortened: (§1)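 CHO cells stably expressing human GPR55 were seeded at 20,000 cells/well for 24 h at 37°C. Compound in PBS/10% DMSO/0.1% BSA was added 60 min before 1 µM LPI. Galacton-Star/Emerald-II/lysis buffer (pH 8) was applied for 60 min at RT, with luminescence read-out. Screening was at 10 µM (% inhibition). IC50 was measured where inhibition exceeded 60%. Three independent experiments in duplicate.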

Row | SMILES | Activity [%]
31 | CCCCCc1cc(O)c2cc(Cc3ccccc3O)c(=O)oc2c1 | 37
32 | Cc1cc2c(ccc3ccccc32)oc1=O | 28
33 | COc1cccc2cc(Cc3ccccc3)c(=O)oc12 | 5
34 | Cc1cc2cc(I)ccc2oc1=O | 40
35 | CCCCCc1cc(OC)c2cc(Cc3ccccc3)c(=O)oc2c1 | 36
36 | COc1cccc(Cc2cc3c(OC)cc(CO)cc3oc2=O)c1 | 13
37 | CCCCCc1cc(OC)c2cc(Cc3cccc(C)c3)c(=O)oc2c1 | 27
38 | COc1ccc2cc(Cc3ccccc3)c(=O)oc2c1 | 53
39 | COc1ccc(Br)c2oc(=O)c(Cc3ccccc3)cc12 | 2
40 | COc1cccc(Cc2cc3c(OC)cc(CBr)cc3oc2=O)c1 | 18
41 | COc1ccc2oc(=O)c(Cc3ccccc3)cc2c1 | 54
42 | Cc1cc(O)c2cc(Cc3ccccc3C)c(=O)oc2c1 | 45
43 | Cc1cc2cc(Cl)cc(Br)c2oc1=O | 45
44 | CCCCCc1cc(O)c2cc(Cc3ccccc3)c(=O)oc2c1 | 0
45 | COc1ccc2cc(C)c(=O)oc2c1 | 25
46 | CCCCCc1cc(OC)c2cc(Cc3cc(C)c(OC)c(C)c3)c(=O)oc2c1 | 44
47 | COc1cccc2cc(C)c(=O)oc12 | 7
48 | COc1cccc2oc(=O)c(Cc3ccccc3)cc12 | 43
49 | O=c1oc2cccc(O)c2cc1Cc1ccccc1 | 6
50 | CCCCCc1cc(O)c2cc(Cc3cccc(C)c3)c(=O)oc2c1 | 19
51 | O=c1oc2ccc(I)cc2cc1Cc1ccccc1 | 46
52 | CCCCCc1cc(OC)c2cc(Cc3cccc(Cl)c3)c(=O)oc2c1 | 36
53 | CCCCCc1cc(OC)c2cc(Cc3ccc(F)cc3)c(=O)oc2c1 | 57
54 | O=c1oc2ccccc2cc1Cc1ccccc1 | 28
55 | COc1cc(Br)cc2cc(C)c(=O)oc12 | 16
56 | COc1cccc(Cc2cc3c(OC)cccc3oc2=O)c1 | 54
57 | COc1ccc2oc(=O)c(C)cc2c1 | 13
58 | Cc1ccc(Cc2cc3c(O)cc(C)cc3oc2=O)cc1 | 42
59 | CCCCCc1cc(O)c2cc(Cc3cccc(Cl)c3)c(=O)oc2c1 | 30

What follows are molecules tested against T1, G-protein coupled receptor 55 (assay: Antagonist activity at human GPR55 transfected in CHO cells assessed as inhibition of LPI-induced beta-arrestin recruitment incubated 60 mins prior to LPI addition by beta-arrestin translocation assay).
Assay type: cell-based
Procedure, shortened: as §1

Row | SMILES | IC50 [µM]
60 | CCCCCc1cc(O)c2cc(Cc3ccccc3O)c(=O)oc2c1 | > 10
61 | O=c1oc2ccc3ccccc3c2cc1Cc1ccccc1 | 2.81
62 | Cc1cc2c(ccc3ccccc32)oc1=O | > 10
63 | COc1cccc2cc(Cc3ccccc3)c(=O)oc12 | > 10
64 | Cc1cc2cc(I)ccc2oc1=O | > 10
65 | CCCCCc1cc(OC)c2cc(Cc3ccccc3)c(=O)oc2c1 | > 10
66 | COc1cccc(Cc2cc3c(OC)cc(CO)cc3oc2=O)c1 | > 10
67 | CCCCCc1cc(OC)c2cc(Cc3cccc(C)c3)c(=O)oc2c1 | > 10
68 | COc1ccc2cc(Cc3ccccc3)c(=O)oc2c1 | 10
69 | COc1ccc(Br)c2oc(=O)c(Cc3ccccc3)cc12 | > 10
70 | COc1cccc(Cc2cc3c(OC)cc(CBr)cc3oc2=O)c1 | > 10
71 | COc1ccc2oc(=O)c(Cc3ccccc3)cc2c1 | 10
72 | Cc1cc(O)c2cc(Cc3ccccc3C)c(=O)oc2c1 | > 10
73 | Cc1cc2cc(Cl)cc(Br)c2oc1=O | > 10
74 | CCCCCc1cc(O)c2cc(Cc3ccccc3)c(=O)oc2c1 | > 10
75 | COc1ccc2cc(C)c(=O)oc2c1 | > 10
76 | CCCCCc1cc(OC)c2cc(Cc3cc(C)c(OC)c(C)c3)c(=O)oc2c1 | > 10
77 | COc1cccc2cc(C)c(=O)oc12 | > 10
78 | COc1cccc2oc(=O)c(Cc3ccccc3)cc12 | > 10
79 | O=c1oc2cccc(O)c2cc1Cc1ccccc1 | > 10
80 | CCCCCc1cc(O)c2cc(Cc3cccc(C)c3)c(=O)oc2c1 | > 10
81 | O=c1oc2ccc(I)cc2cc1Cc1ccccc1 | > 10
82 | CCCCCc1cc(OC)c2cc(Cc3cccc(Cl)c3)c(=O)oc2c1 | > 10
83 | CCCCCc1cc(OC)c2cc(Cc3ccc(F)cc3)c(=O)oc2c1 | 10
84 | O=c1oc2ccccc2cc1Cc1ccccc1 | > 10
85 | COc1cc(Br)cc2cc(C)c(=O)oc12 | > 10
86 | COc1cccc(Cc2cc3c(OC)cccc3oc2=O)c1 | 10
87 | COc1ccc2oc(=O)c(C)cc2c1 | > 10
88 | Cc1ccc(Cc2cc3c(O)cc(C)cc3oc2=O)cc1 | > 10
89 | CCCCCc1cc(O)c2cc(Cc3cccc(Cl)c3)c(=O)oc2c1 | > 10
